According to ChEMBL document CHEMBL1122688, “Antimycotic azoles. 7. Synthesis and antifungal properties of a series of novel triazol-3-ones” (1984):

What was measured:
[1] = test system: Aspergillus fumigatus; test: In vitro antifungal activity against Aspergillus fumigatus; assay type: functional
In short: (§1)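 Fungal growth-inhibition screen (Godefroi method) against dermatophytes, yeasts, moulds and other fungi. The value is the lowest concentration (µg/mL) giving total inhibition of growth, tested up to 100 µg/mL.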

[2] = test system: Candida albicans; test: In vitro antifungal activity against Candida albicans; assay type: functional; in short: as §1
[3] = test system: Candida tropicalis; test: In vitro antifungal activity against Candida tropicalis; assay type: functional; in short: as §1
[4] = test system: Cryptococcus neoformans; test: In vitro antifungal activity against Cryptococcus neoformans; assay type: functional; in short: as §1
[5] = test system: Microsporum canis; test: In vitro antifungal activity against Microsporum canis; assay type: functional; in short: as §1
[6] = In vitro antifungal activity against Mucor sp; assay type: functional; in short: as §1
[7] = test system: Phialophora verrucosa; test: In vitro antifungal activity against Phialophora verrucosa; assay type: functional; in short: as §1
[8] = test system: Saprolegnia; test: In vitro antifungal activity against Saprolegnia sp; assay type: functional; in short: as §1
[9] = test system: Sporothrix schenckii; test: In vitro antifungal activity against Sporothrix schenck ii; assay type: functional; in short: as §1
[10] = test system: Trichophyton benhamiae; test: In vitro antifungal activity against Trichophyton mentagrophytes; assay type: functional, Arthroderma benhamiae; in short: as §1
[11] = test system: Trichophyton rubrum; test: In vitro antifungal activity against Trichophyton rubrum; assay type: functional; in short: as §1
[12] = In vivo activity against microsporosis guinea pig, measured as the ratio of animals cured/animals infected (C/I) at dose 10 mg/kg; C/I = 2/4; assay type: functional
[13] = In vivo activity against microsporosis guinea pig, measured as the ratio of animals cured/animals infected (C/I) at dose 2.5 mg/kg; C/I = 0/2; assay type: functional
[14] = In vivo activity against vaginal candidoses in rats, measured as the ratio of animals cured/animals infected (C/I) at dose 2.5 mg/kg; C/I = 0/2; assay type: functional
[15] = In vivo activity against vaginal candidoses in rats, measured as the ratio of animals cured/animals infected (C/I) at dose 2.5 mg/kg; C/I = 4/6; assay type: functional
[16] = In vivo activity against vaginal candidoses in rats, measured as the ratio of animals cured/animals infected (C/I) at dose 1.25 mg/kg; C/I = 0/2; assay type: functional
[17] = test system: Rattus norvegicus; test: In vivo activity against vaginal candidoses in rats, measured as the ratio of animals cured/animals infected (C/I) at dose 1.25 mg/kg; C/I = 16/18; assay type: functional
[18] = In vivo activity against microsporosis guinea pig, measured as the ratio of animals cured/animals infected (C/I) at dose 10 mg/kg; C/I = 4/8; assay type: functional
[19] = In vivo activity against microsporosis guinea pig, measured as the ratio of animals cured/animals infected (C/I) at dose 1.25 mg/kg; C/I = 0/8; assay type: functional
[20] = In vivo activity against microsporosis guinea pig, measured as the ratio of animals cured/animals infected (C/I) at dose 2.5 mg/kg; C/I = 3/10; assay type: functional
[21] = In vivo activity against vaginal candidoses in rats, measured as the ratio of animals cured/animals infected (C/I) at dose 0.63 mg/kg; C/I = 4/12; assay type: functional
[22] = In vivo activity against vaginal candidoses in rats, measured as the ratio of animals cured/animals infected (C/I) at dose 2.5 mg/kg; C/I = 13/15; assay type: functional
[23] = In vivo activity against vaginal candidoses in rats, measured as the ratio of animals cured/animals infected (C/I) at dose 10 mg/kg; C/I = 10/12; assay type: functional
[24] = In vivo activity against microsporosis guinea pig, measured as the ratio of animals cured/animals infected (C/I) at dose 10 mg/kg; C/I = 1/2; assay type: functional
[25] = In vivo activity against vaginal candidoses in rats, measured as the ratio of animals cured/animals infected (C/I) at dose 10 mg/kg; C/I = 4/4; assay type: functional
[26] = In vivo activity against microsporosis guinea pig, measured as the ratio of animals cured/animals infected (C/I) at dose 10 mg/kg; C/I = 2/6; assay type: functional
[27] = In vivo activity against microsporosis guinea pig, measured as the ratio of animals cured/animals infected (C/I) at dose 2.5 mg/kg; C/I = 0/8; assay type: functional
[28] = In vivo activity against vaginal candidoses in rats, measured as the ratio of animals cured/animals infected (C/I) at dose 2.5 mg/kg; C/I = 6/6; assay type: functional
[29] = In vivo activity against vaginal candidoses in rats, measured as the ratio of animals cured/animals infected (C/I) at dose 0.63 mg/kg; C/I = 4/11; assay type: functional
[30] = In vivo activity against vaginal candidoses in rats, measured as the ratio of animals cured/animals infected (C/I) at dose 1.25 mg/kg; C/I = 6/6; assay type: functional
[31] = test system: Rattus norvegicus; test: In vivo activity against vaginal candidoses in rats, measured as the ratio of animals cured/animals infected (C/I) at dose 1.25 mg/kg; C/I = 3/12; assay type: functional
[32] = In vivo activity against microsporosis guinea pig, measured as the ratio of animals cured/animals infected (C/I) at dose 10 mg/kg; C/I = 4/4; assay type: functional
[33] = In vivo activity against microsporosis guinea pig, measured as the ratio of animals cured/animals infected (C/I) at dose 1.25 mg/kg; C/I = 0/6; assay type: functional
[34] = In vivo activity against microsporosis guinea pig, measured as the ratio of animals cured/animals infected (C/I) at dose 2.5 mg/kg; C/I = 2/6; assay type: functional
[35] = In vivo activity against vaginal candidoses in rats, measured as the ratio of animals cured/animals infected (C/I) at dose 2.5 mg/kg; C/I = 4/11; assay type: functional
[36] = In vivo activity against vaginal candidoses in rats, measured as the ratio of animals cured/animals infected (C/I) at dose 0.63 mg/kg; C/I = 0/4; assay type: functional
[37] = In vivo activity against vaginal candidoses in rats, measured as the ratio of animals cured/animals infected (C/I) at dose 10 mg/kg; C/I = 5/6; assay type: functional
[38] = In vivo activity against microsporosis guinea pig, measured as the ratio of animals cured/animals infected (C/I) at dose 10 mg/kg; C/I = 5/6; assay type: functional
[39] = In vivo activity against microsporosis guinea pig, measured as the ratio of animals cured/animals infected (C/I) at dose 2.5 mg/kg; C/I = 1/6; assay type: functional
[40] = In vivo activity against vaginal candidoses in rats, measured as the ratio of animals cured/animals infected (C/I) at dose 2.5 mg/kg; C/I = 1/6; assay type: functional

Row | SMILES | Inhibition [1] | Inhibition [2] | Inhibition [3] | Inhibition [4] | Inhibition [5] | Inhibition [6] | Inhibition [7] | Inhibition [8] | Inhibition [9] | Inhibition [10] | Inhibition [11] | C/I ratio [14] | further results
1 | CC(C)n1ncn(-c2ccc(N3CCN(c4ccc(OC[C@@H]5COC(Cn6ccnc6)(c6ccc(Cl)cc6Cl)O5)cc4)CC3)cc2)c1=O (stereo partly drawn) | >100 µg/mL | 100 µg/mL | 100 µg/mL | >100 µg/mL | >100 µg/mL | >100 µg/mL | >100 µg/mL | >100 µg/mL | >100 µg/mL | 100 µg/mL | 100 µg/mL | 0 | C/I ratio [12]: 0.5; C/I ratio [13]: 0
2 | CCCCn1ncn(-c2ccc(N3CCN(c4ccc(OC[C@@H]5COC(Cn6ccnc6)(c6ccc(Cl)cc6Cl)O5)cc4)CC3)cc2)c1=O (stereo partly drawn) | >100 µg/mL | 100 µg/mL | 100 µg/mL | >100 µg/mL | >100 µg/mL | >100 µg/mL | >100 µg/mL | >100 µg/mL | >100 µg/mL | 100 µg/mL | 10 µg/mL | – | C/I ratio [15]: 4; C/I ratio [16]: 0
3 | CCn1ncn(-c2ccc(N3CCN(c4ccc(OC[C@@H]5COC(Cn6cncn6)(c6ccc(Cl)cc6Cl)O5)cc4)CC3)cc2)c1=O (stereo partly drawn) | >100 µg/mL | 100 µg/mL | 1 µg/mL | 10 µg/mL | >100 µg/mL | >100 µg/mL | >100 µg/mL | >100 µg/mL | >100 µg/mL | 1 µg/mL | 1 µg/mL | – | C/I ratio [17]: 16; C/I ratio [18]: 0.5; C/I ratio [19]: 0; C/I ratio [20]: 0.3; C/I ratio [21]: 4; C/I ratio [22]: 0.867; C/I ratio [23]: 0.833
4 | CC(C)CCn1ncn(-c2ccc(N3CCN(c4ccc(OC[C@@H]5COC(Cn6cncn6)(c6ccc(Cl)cc6Cl)O5)cc4)CC3)cc2)c1=O (stereo partly drawn) | >100 µg/mL | 100 µg/mL | >100 µg/mL | >100 µg/mL | >100 µg/mL | >100 µg/mL | >100 µg/mL | >100 µg/mL | >100 µg/mL | 100 µg/mL | >100 µg/mL | 0 | C/I ratio [24]: 1
5 | CCCn1ncn(-c2ccc(N3CCN(c4ccc(OC[C@@H]5COC(Cn6ccnc6)(c6ccc(Cl)cc6Cl)O5)cc4)CC3)cc2)c1=O (stereo partly drawn) | >100 µg/mL | >100 µg/mL | >100 µg/mL | >100 µg/mL | >100 µg/mL | >100 µg/mL | >100 µg/mL | >100 µg/mL | >100 µg/mL | 100 µg/mL | 100 µg/mL | 0 | C/I ratio [25]: 1
6 | Cc1nn(CC(C)C)c(=O)n1-c1ccc(N2CCN(c3ccc(OC[C@@H]4COC(Cn5cncn5)(c5ccc(Cl)cc5Cl)O4)cc3)CC2)cc1 (stereo partly drawn) | >100 µg/mL | 100 µg/mL | 1 µg/mL | 100 µg/mL | >100 µg/mL | > 100 µg/mL | >100 µg/mL | >100 µg/mL | >100 µg/mL | 10 µg/mL | >100 µg/mL | – | C/I ratio [26]: 0.333; C/I ratio [19]: 0; C/I ratio [27]: 0; C/I ratio [28]: 1; C/I ratio [29]: 0.364; C/I ratio [30]: 1
7 | Cn1ncn(-c2ccc(N3CCN(c4ccc(OC[C@@H]5COC(Cn6ccnc6)(c6ccc(Cl)cc6Cl)O5)cc4)CC3)cc2)c1=O (stereo partly drawn) | 100 µg/mL | >100 µg/mL | 1 µg/mL | 1 µg/mL | >100 µg/mL | >100 µg/mL | >100 µg/mL | 100 µg/mL | >100 µg/mL | 1 µg/mL | 1 µg/mL | – | C/I ratio [31]: 0.25; C/I ratio [32]: 1; C/I ratio [33]: 0; C/I ratio [34]: 0.333; C/I ratio [35]: 0.364; C/I ratio [36]: 0; C/I ratio [37]: 0.833
8 | Cc1nn(C(C)C)c(=O)n1-c1ccc(N2CCN(c3ccc(OC[C@@H]4COC(Cn5ccnc5)(c5ccc(Cl)cc5Cl)O4)cc3)CC2)cc1 (stereo partly drawn) | >100 µg/mL | 100 µg/mL | 1 µg/mL | >100 µg/mL | >100 µg/mL | >100 µg/mL | >100 µg/mL | >100 µg/mL | >100 µg/mL | 100 µg/mL | >100 µg/mL | – | C/I ratio [38]: 0.833; C/I ratio [33]: 0; C/I ratio [39]: 1; C/I ratio [40]: 1
9 | CCC(C)n1ncn(-c2ccc(N3CCN(c4ccc(OC[C@@H]5COC(Cn6ccnc6)(c6ccc(Cl)cc6Cl)O5)cc4)CC3)cc2)c1=O (stereo partly drawn) | 100 µg/mL | >100 µg/mL | 1 µg/mL | 10 µg/mL | >100 µg/mL | >100 µg/mL | 100 µg/mL | >100 µg/mL | >100 µg/mL | 1 µg/mL | 1 µg/mL | – | C/I ratio [24]: 1
